Assay results reported in PubChem BioAssay AID623887 (Johns Hopkins Ion Channel Center, 2012).
Values joined by “and” are separate entries in the source; they are usually repeats but may differ in a detail not shown here. Equal entries are not always repeated. Active and inactive are the calls of the source.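 How the source made its calls: active means blocks the KCNK9 potassium channel at some tested concentration and gives a dose response curve; inactive means the rest.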

What follows are compounds tested against Potassium channel subfamily K member 9 (Homo sapiens) (UniProt Q9NPC2) (assay: concentration-dependent blockade of KCNK9 channel – cell-based, round 4, SAR follow-up (AID 623887)). Details: HEK293-KCNK9 thallium flux, FluxOR fluorescence.
Method in brief: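 Test system: tetracycline-induced HEK293 cells stably expressing the KCNK9 channel; signal: kinetic FluxOR fluorescence of thallium influx, 110 s after stimulus; reagent: Potassium/thallium sulfate stimulus buffer (5x stock); incubation: dye 90 min, compound 20 min at room temperature; repeats: replicate measurements at each compound concentration; dosing: multi-concentration series of test compound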

Sequence of Potassium channel subfamily K member 9 (Homo sapiens) (Q9NPC2 whole entry, looked up): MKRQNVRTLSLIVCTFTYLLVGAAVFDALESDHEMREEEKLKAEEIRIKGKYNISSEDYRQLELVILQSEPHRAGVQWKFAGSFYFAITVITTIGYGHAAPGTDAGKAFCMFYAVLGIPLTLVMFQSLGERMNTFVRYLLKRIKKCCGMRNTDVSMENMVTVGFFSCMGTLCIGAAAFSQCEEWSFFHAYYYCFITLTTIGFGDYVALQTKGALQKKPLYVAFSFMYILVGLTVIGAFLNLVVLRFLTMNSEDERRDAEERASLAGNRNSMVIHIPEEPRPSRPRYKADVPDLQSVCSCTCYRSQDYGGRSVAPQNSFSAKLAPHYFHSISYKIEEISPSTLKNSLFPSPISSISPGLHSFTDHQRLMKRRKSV

First: C[C@H](C1CCCCC1)n1c(-c2ccccc2F)n[nH]c1=S
Second: COc1cccc(-c2n[nH]c(=S)n2[C@H](C)C2CCCCC2)c1
The IC50 of the first is 5-fold lower: 683 nM for the first, 3420 nM for the second. The first is the more potent here.

Going from C[C@H]([C@@H]1CC2CC[C@H]1C2)n1c(-c2ccco2)n[nH]c1=S to CC([C@@H]1CC2CC[C@H]1C2)n1c(-c2ccsc2)n[nH]c1=S (stereo partly drawn), the IC50 rises from 53 nM to 180 nM (3.4-fold). The first is the more potent here.

COc1ccc(CSc2nnc(-c3ccco3)n2C(C)C2CC3CCC2C3)cc1OC (stereo not drawn) and COc1ccc(C(=O)CCSc2nnc(-c3ccco3)n2C(C)C2CC3CCC2C3)cc1OC (stereo not drawn) are within 1.5-fold of each other in IC50: 547 nM for the first, 663 nM for the second.

Compared with COc1cccc(CCSc2nnc(-c3ccco3)n2C(C)C2CC3CCC2C3)c1 (stereo not drawn), CC(C1CC2CCC1C2)n1c(SCCc2cccc(O)c2)nnc1-c1ccco1 (stereo not drawn) is 1.5-fold higher in IC50: 1190 nM for the first, 1830 nM for the second. The first is the more potent here.

Compared with CC(C1CC2CCC1C2)n1c(SCC(=O)N2CCN(C)CC2)nnc1-c1ccco1 (stereo not drawn), COc1ccc(NC(=O)CSc2nnc(-c3ccco3)n2C(C)C2CC3CCC2C3)cc1OC (stereo not drawn) is 1.5-fold lower in IC50: 28000 nM for the first, 18300 nM for the second.

First: COc1ccc(CC(=O)NCc2ccccc2-c2ccccc2C(=O)NCc2ccc(F)cc2F)cc1
Second: CCCC(=O)C1CCN(c2ncnc3c2CN(C(=O)c2ccc(-c4ccccc4)cc2)CC3)CC1
The IC50 of the first is 23-fold higher: 3200 nM for the first, 141 nM for the second.

C[C@H](C1CCCCC1)n1c(-c2ccsc2)n[nH]c1=S and CC(C1C[C@H]2CCC1C2)n1c(-c2ccsc2)n[nH]c1=S (stereo partly drawn) are within 1.5-fold of each other in IC50: 428 nM for the first, 582 nM for the second.

Compared with CC(C1CC2CCC1C2)n1c(SCCc2ccccn2)nnc1-c1ccco1 (stereo not drawn), CC(C1CC2CCC1C2)n1c(-c2ccco2)nn(CCc2ccncc2)c1=S (stereo not drawn) is 14-fold lower in IC50: 3090 nM for the first, 223 nM for the second. The second is the more potent here.

Going from C[C@H]([C@@H]1CC2CC[C@H]1C2)n1c(-c2ccccc2F)n[nH]c1=S to COc1cccc(-c2n[nH]c(=S)n2[C@H](C)[C@@H]2CC3CC[C@H]2C3)c1, the IC50 rises from 169 nM to 467 nM (2.8-fold). The first is the more potent here.

Work on COc1cccc(-c2nnc(SSc3nnc(-c4cccc(OC)c4)n3C(C)C3CC4CCC3C4)n2C(C)C2CC3CCC2C3)c1 (stereo not drawn) yielded an IC50 of 28000 nM.

In the case of C[C@@H]([C@@H]1CC2CC[C@H]1C2)n1c(-c2ccsc2)n[nH]c1=S, the IC50 is reported as 146 nM and 544 nM.
C[C@@H]([C@@H]1CC2CC[C@H]1C2)n1c(-c2ccco2)n[nH]c1=S was tested, and the IC50 was 181 nM and 128 nM.

Same assay, conditions: HEK293-KCNK9 thallium flux, FluxOR fluorescence; at 30 µM (top of the series)

In the case of CC(C1CC2CCC1C2)n1c(SCCN2CCOCC2)nnc1-c1ccco1 (stereo not drawn), the “flux ratio, lower = inhibition” value is reported as “inactive”.
In the case of CC(C1CCN(C)CC1)n1c(-c2ccco2)n[nH]c1=S (stereo not drawn), the “flux ratio, lower = inhibition” value is reported as “inactive”.
